# Source: ChEMBL document CHEMBL1140253, “Synthesis of functionalized acetophenones as protein tyrosine phosphatase 1B inhibitors” (Bioorg Med Chem Lett, 2005)
# Biological target: Tyrosine-protein phosphatase non-receptor type 1 (Mus musculus) (UniProt P35821)
# Assay: (§1) In vitro inhibitory activity against PTP1B at 100 uM 10 min incubation
# How it was run: (§2)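 p-Nitrophenylphosphate (10 mM) as substrate in 50 mM HEPES buffer, pH 7, with 1 mM EDTA and DTT. Compounds tested at 100 µM, with sodium vanadate as reference control. Result given as percent inhibition of phosphatase activity, mean of three independent experiments.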
row,Compound,inhibition [%]
1,SODIUM ORTHOVANAD,56.2

# Biological target: T1, Tyrosine-protein phosphatase non-receptor type 1 (Mus musculus) (UniProt P35821)
# T1 sequence (whole entry): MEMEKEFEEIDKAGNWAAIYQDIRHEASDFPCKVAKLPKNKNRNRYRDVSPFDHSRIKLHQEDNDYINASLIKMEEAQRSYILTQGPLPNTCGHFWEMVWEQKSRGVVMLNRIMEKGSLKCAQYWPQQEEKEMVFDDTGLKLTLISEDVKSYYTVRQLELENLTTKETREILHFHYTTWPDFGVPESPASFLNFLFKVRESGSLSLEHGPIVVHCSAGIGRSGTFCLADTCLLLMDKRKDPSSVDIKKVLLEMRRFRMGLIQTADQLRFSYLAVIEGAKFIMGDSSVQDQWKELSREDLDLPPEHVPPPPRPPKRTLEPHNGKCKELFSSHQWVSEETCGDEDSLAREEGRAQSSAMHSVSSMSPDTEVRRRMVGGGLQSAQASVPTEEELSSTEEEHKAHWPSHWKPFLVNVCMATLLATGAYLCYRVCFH
# Assay: as §1
# How it was run: as §2
row,Compound,inhibition
1,O=C(/C=C(\O)c1ccc2occc2c1O)c1ccc(C(F)(F)F)cc1,No inhibition
2,CC(=O)c1ccc(OCCc2ccccc2)cc1OC(=O)c1ccc(F)cc1,No inhibition
3,CC(=O)c1cc2ccoc2cc1O,19.1%
4,CC(=O)c1ccc2occc2c1O,No inhibition
5,CC(=O)c1ccc(OCC#N)cc1OC(=O)c1ccc(F)cc1,No inhibition
6,CC(=O)c1ccc(OCCc2ccccc2)cc1O,38.6%
7,CC(=O)c1ccc(OCCO)cc1O,No inhibition
8,C=CCOc1ccc(C(C)=O)c(O)c1,No inhibition
9,CC(=O)c1cc2ccoc2cc1OC(=O)c1ccccc1,No inhibition
10,N#CCOc1ccc(/C(O)=C/C(=O)c2ccc(F)cc2)c(O)c1,No inhibition
11,COc1ccc(C(=O)Oc2cc3occc3cc2C(C)=O)cc1OC,No inhibition
12,CC(=O)c1ccc2occc2c1OC(=O)c1ccc(C(F)(F)F)cc1,32.4%
13,CC(=O)c1ccc2occc2c1OC(=O)c1ccc(Cl)c(Cl)c1,54.1%
14,COc1cccc(C(=O)Oc2cc3occc3cc2C(C)=O)c1,8.1%
15,CC(=O)c1cc2ccoc2cc1OC(=O)c1ccc2c(c1)OCO2,34%
16,O=C(/C=C(\O)c1ccc(OCCc2ccccc2)cc1O)c1ccc(F)cc1,No inhibition
17,CC(=O)c1ccc(OCC2CO2)cc1O (stereo not drawn),22.4%
18,N#CCOc1ccc(/C(O)=C/C(=O)c2ccccc2)c(O)c1,No inhibition
19,CC(=O)c1ccc(OCC#N)cc1O,22.4%
20,CC(=O)c1ccc(OCC#N)cc1OC(=O)c1ccccc1,12.8%
21,CC(=O)c1ccc2occc2c1OC(=O)c1ccccc1,43.2%
22,COc1ccc(C(=O)Oc2cc3occc3cc2C(C)=O)cc1,13.5%
